Source: PubChem (The Scripps Research Institute Molecular Screening Center)
CHRM5 antagonist: human M5 muscarinic receptor antagonists, primary screen, CHO cells, Fluo-8 calcium fluorescence; Muscarinic acetylcholine receptor M5 (Homo sapiens), P08912; CHO-hM5 cells, ACh EC80; inhibition, % at 3 µM; 360,000 tested, 0.59% active;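 active = inhibition above a per-plate cutoff, the mean of that plate's test compounds plus 3 SD, cut at about 27% in these data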
Target sequence (P08912 whole entry, looked up): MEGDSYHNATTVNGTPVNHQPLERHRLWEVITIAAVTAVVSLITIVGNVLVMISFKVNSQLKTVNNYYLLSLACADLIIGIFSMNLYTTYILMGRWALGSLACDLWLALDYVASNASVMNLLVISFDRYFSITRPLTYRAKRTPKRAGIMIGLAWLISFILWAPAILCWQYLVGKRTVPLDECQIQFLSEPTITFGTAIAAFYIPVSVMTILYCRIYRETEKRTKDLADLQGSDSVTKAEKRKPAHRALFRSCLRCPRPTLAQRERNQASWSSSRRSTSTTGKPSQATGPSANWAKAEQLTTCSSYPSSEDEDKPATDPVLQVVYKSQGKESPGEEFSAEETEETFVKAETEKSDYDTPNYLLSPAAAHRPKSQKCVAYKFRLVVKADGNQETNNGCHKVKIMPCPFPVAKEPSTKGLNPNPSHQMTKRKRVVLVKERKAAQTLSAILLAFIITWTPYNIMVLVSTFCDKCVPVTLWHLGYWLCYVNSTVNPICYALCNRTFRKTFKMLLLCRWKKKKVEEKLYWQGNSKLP
M4 antag: human M4 muscarinic receptor antagonists, primary screen, CHO cells, Fluo-8 calcium fluorescence | Muscarinic acetylcholine receptor M4 (Homo sapiens), P08173 | CHO-hM4 cells, ACh EC80 | inhibition, % at 3 µM | 360,000 tested, 0.73% active;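 active = inhibition above its plate's cutoff, the mean inhibition of sample wells plus 3 SD, cut at about 27% in these data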
M5 PAM: human M5 muscarinic receptor positive allosteric modulators, primary screen, CHO-K1 cells, Fluo-8 calcium fluorescence; Muscarinic acetylcholine receptor M5 (Homo sapiens), P08912; CHO-K1 hM5, ACh EC20 PAM; 0% = ACh EC20, 100% = ACh EC100; activation, % at 3 µM; 360,000 tested, 0.3% active;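 active = activation above the run cutoff, the mean activation of all test compounds plus 3 SD, cut at about 18% in these data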
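Assay system: CHO-K1 hM5 cells. Also added: acetylcholine at EC20 concentration, added after compound. Dosing: 3 µM, single dose. Times: compound preincubation 140 s before EC20 acetylcholine addition. Signal: Fluo-8 calcium fluorescence. Measure: % activation relative to EC20 and EC100 ACh responses. Repeats: singlicate, one well per test compound.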
CHRM4 PAM: human M4 muscarinic receptor positive allosteric modulators, primary screen, CHO-K1 cells, Fluo-8 calcium fluorescence. 360,000 tested, 0.4% active. CHO-K1 hM4/Gqi5, ACh EC20; 0% = ACh EC20, 100% = maximal ACh. Muscarinic acetylcholine receptor M4 (Homo sapiens), P08173. activation, % at 3 µM;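 active = activation above its plate's cutoff, the mean activation of sample wells plus 3 SD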
CHRM4 agonist: human M4 muscarinic receptor agonists, primary screen, CHO-K1 cells, Fluo-8 calcium fluorescence; Muscarinic acetylcholine receptor M4 (Homo sapiens), P08173; CHO-K1 hM4/Gqi5; vehicle 0%, full acetylcholine response 100%; activation, % at 3 µM; 360,000 tested, 0.14% active;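 active = activation above the run mean over all test wells plus 3 SD, cut at about 32% in these data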;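 note: peak over basal fluorescence ratio per well then scaled between controls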
M5 ag: human M5 muscarinic receptor agonists, primary screen, CHO-K1 cells, Fluo-8 calcium fluorescence; Muscarinic acetylcholine receptor M5 (Homo sapiens), P08912; CHO-K1 hM5 cells; 0% DMSO wells, 100% maximal acetylcholine response; activation, % at 3 µM; 360,000 tested, 0.19% active;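 active = activation above the run's mean over test compounds plus 3 SD, cut at about 23% in these data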;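 note: signal is peak over basal fluorescence ratio across the kinetic read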
Each line names hits and unclear results; the compound was inactive in the other large screens. This is a sample that favours compounds with a hit; in the whole collection about 1.8% have one here.

CC1=CN(S(=O)(=O)c2ccc(C)cc2)C[C@@H]2[C@H]3CC[C@H](C3)[C@H]12	none
CC(NC(=O)Cn1ccsc1=N)C12CC3CC(CC(C3)C1)C2 (stereo not given)	none
CC[N+](CC)(CC)CC(=O)Nc1c(C)cccc1C	M4 antag 35, M5 ag 30
O=C(O)CSc1nnc2c(n1)[nH]c1ccccc12	CHRM5 antagonist 34
Fc1ccc(/C=C2\CCCC3=C2Nc2ncnn2C3c2ccc(F)cc2)cc1 (stereo not given)	M4 antag 27.9
COc1ccc(C(=O)Nc2ccnn2C2CCN(C(=O)c3cnsn3)CC2)cc1	none
COc1cc(C(C)=O)ccc1OC(=O)N1CCOCC1	none
COc1ccc(-c2csc(NC(=O)c3ccccc3NS(=O)(=O)c3ccc(F)c(F)c3)n2)cc1	CHRM5 antagonist 42.3
COc1ccccc1Cc1noc(COc2cccc(C)c2C)n1	CHRM4 PAM 34
COc1ccc(NC(=O)/C(Cl)=C(/Cl)S(=O)Cc2ccc(Cl)cc2)cn1 (stereo not given)	M4 antag 30
CCOC(=O)CSc1nc2c(cnn2-c2ccc(C)cc2)c(=O)[nH]1	CHRM4 PAM 19
O=C(NC(=S)N1CCCCC1c1cccnc1)c1ccc(F)cc1 (stereo not given)	none
CN(C)c1ccc(/C=C/C(=O)c2c(O)c3ccccc3oc2=O)cc1	M5 ag 25.6
O=C1NC[C@H](CCCCN2C[C@H](Cc3ccc(O)cc3)N(CC3CCCCC3)C(=O)C2=O)N(CCc2ccc(O)cc2)C1=O	none
COc1ccc(C)cc1Nc1n[n+](-c2ccccc2)c(-c2c(OC)ccc3ccccc23)s1	CHRM5 antagonist 27.2
CS(=O)(=O)N(Cc1ccccc1Cl)c1ccc(C(=O)NCc2ccccn2)cc1	none
CC(C)c1cc(C(C)C)c(S(=O)(=O)NC(c2ccccn2)C23CC2C3)c(C(C)C)c1 (stereo not given)	none
O=C(c1cccc(S(=O)(=O)N2CCOCC2)c1)N1CCC(Cc2ccccc2)CC1	none
O=C(Nc1ccccc1N1CCN(c2ccc(F)cc2)CC1)C12CC3CC(CC(C3)C1)C2	M5 PAM 20
O=C(O)c1cccc(S(=O)(=O)NCCC(c2ccccc2)c2ccccc2)c1	CHRM4 PAM 23
COc1ccc(C2/C(=C(/O)c3ccc(S(=O)(=O)N4CCOCC4)cc3)C(=O)C(=O)N2CCN2CCOCC2)cc1 (stereo not given)	none
Cc1nn2c(nc1=O)SCC(c1ccccc1)=N2	M5 PAM 28.4
Cc1ccc(-c2nc3c4ccccc4ccn3c2Cc2ccccc2)cc1	none
CCCCn1c(Cc2ccccc2)n[nH]c1=S	CHRM5 antagonist 38.9, M4 antag 83.2
COc1ccc(-c2nnc(SCC(=O)Nc3ccc(C(=O)O)cc3)n2-c2ccc(Cl)cc2)cc1	CHRM4 PAM 13
CC(C)(C)C(=O)Nc1ccc(N2CCCC2)cc1	M4 antag 44
Cc1ccccc1C(=O)N1CCN(S(=O)(=O)c2cccs2)CC1	M4 antag 27
COC(=O)CSc1ncnc2c1sc1nc(N3CCOCC3)c3c(c12)CCCC3	none
CCOCCCNC(=O)C(NC(=O)CNC(C)=O)c1ccc(C)cc1 (stereo not given)	none
COCCNc1ncnc2c1ncn2[C@H]1CN(Cc2cc(OC)c(OC)c(OC)c2)C[C@@H](CO)O1	none
COc1ccc(C(=O)/C=C/c2ccc(N(C)C)cc2)c(OC)c1	CHRM5 antagonist 51.6, M4 antag 36.4, CHRM4 agonist 114.5, M5 ag 146.0
COc1cc(/C=C/C(=O)c2ccc3c(c2)OCO3)cc(Cl)c1O	CHRM5 antagonist 33, M4 antag 32, CHRM4 agonist 125, M5 ag 50
O=C(C[n+]1ccccc1)N/N=C/c1ccc(Br)cc1	none
C/C(CC(=O)NCc1ccccc1)=N\NC(=O)c1cnccn1	CHRM4 PAM 31.3
CCN(CC)CCOC(=O)c1ccc(NC(=O)C2(c3ccccc3)CCCC2)cc1	CHRM5 antagonist 36
CCc1nc2ccc(C(=O)Nc3cccc(OCC(=O)N(C)C)c3)cn2c1N(C)Cc1cc2ccccc2s1	CHRM5 antagonist 33.2, M4 antag 34.2
Cc1noc(C)c1NC(=O)Nc1cccc2c1O[C@@H](CN(C)C(=O)Nc1ccc3c(c1)OCO3)[C@@H](C)CN([C@H](C)CO)C2=O	none
